Laboratory results: ChEMBL document CHEMBL4130600, “Keikipukalides, Furanocembrane Diterpenes from the Antarctic Deep Sea Octocoral Plumarella delicatissima” (J Nat Prod, 2018)
Activity calls are given as the source filed them. The calls are words filed in the database; no cut-off is given here.

What was measured:
Klebsiella pneumoniae = assay: Antibacterial activity against drug-resistant Klebsiella pneumoniae; assay type: functional, organism-based
Enterococcus faecium = assay: Antibacterial activity against drug-resistant Enterococcus faecium; assay type: functional, organism-based
Staphylococcus aureus = assay: Antibacterial activity against drug-resistant Staphylococcus aureus; assay type: functional, organism-based
A549 = assay: Cytotoxicity against human A549 cells after 72 hrs by CellTiter 96 AQueous one solution cell proliferation assay; assay type: cell-based; conditions: A549, 72 h
Summary of the method: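 A549 cells seeded at 1440 cells/well in F12K with 10% FBS and 1% penicillin–streptomycin, with compounds in doubling dilutions from 50 μg/mL final. Incubated 72 h at 37 °C, 5% CO2. MTS added 4 h before the end, OD read at 490 nm. Controls were cells with media and media alone.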

Enterobacter = assay: Antibacterial activity against drug-resistant Enterobacter; assay type: functional, organism-based
Clostridioides difficile = assay: Antibacterial activity against Clostridium difficile; assay type: functional, organism-based
Acinetobacter baumannii = assay: Antibacterial activity against drug-resistant Acinetobacter baumannii; assay type: functional, organism-based
Pseudomonas aeruginosa = assay: Antibacterial activity against drug-resistant Pseudomonas aeruginosa; assay type: functional, organism-based
Leishmania donovani = assay: Antileishmanial activity against Leishmania donovani MHOM/SD/75/1246/130 axenic amastigotes infected in mouse J774A.1 cells after 72 hrs by Draq5 staining based assay; assay type: functional, organism-based; conditions: MHOM/SD/75/1246/130, J774.A1, 72 h
Summary of the method: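 Amastigotes grown axenically at 37 °C in RPMI 1640, pH 5.5, with Hepes, MES, hemin, xanthine, Tween-80 and 20% heat-inactivated FBS. Parasites added 10:1 to 2000 J774A.1 macrophages per well, 24 h at 37 °C, 5% CO2, then extracellular parasites washed off. Compounds from 10 μg/mL, 1:2 serial dilution, 72 h. Fixed in 2% paraformaldehyde, Draq5 stain, imaged; amastigotes per 500 macrophages counted for IC50.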

Naegleria fowleri = assay: […] activity against Naegleria fowleri; assay type: functional, organism-based

SMILES	Activity (Klebsiella pneumoniae)	Activity (Enterococcus faecium)	Activity (Staphylococcus aureus)	IC50 (A549) [µM]	Activity (Enterobacter)	Activity (Clostridioides difficile)	Activity (Acinetobacter baumannii)	Activity (Pseudomonas aeruginosa)	IC50 (Leishmania donovani) [µM]	Activity (Naegleria fowleri)
C=C(C)[C@@H]1CC(=O)[C@H]2[C@H](C1)[C@@H]1C(=O)O[C@@H]3C[C@]4(C)O[C@H]2C(=O)[C@@H]4[C@H]13	inactive	inactive	inactive	> 50	inactive	inactive	inactive	inactive	4.4	inactive
C=C(C)[C@@H]1CCC2=C[C@H](C[C@@]3(C)O[C@@H]3C3=CC(C=O)=C(C1)O3)OC2=O	inactive	inactive	inactive	> 50	inactive	inactive	inactive	inactive	1.9	inactive
C=C(C)[C@@H]1C/C=C2\C(=O)O[C@@H](C[C@@]3(C)O[C@@H]3C3=CC(C=O)=C(C1)O3)[C@@H]2OC(C)=O	inactive	inactive	inactive	> 50	inactive	inactive	inactive	inactive	8.8	inactive
CCCCCCCCCCCCCCCCOP(=O)([O-])OCC[N+](C)(C)C [MILTEFOSINE]									6.2	
C=C(C)[C@H]1CC2=C(C=O)C=C(O2)[C@H]2O[C@]2(C)C[C@@H]2OC(=O)/C(=C\[C@H]1OC(C)=O)[C@H]2OC(C)=O	inactive	inactive	inactive	> 50	inactive	inactive	inactive	inactive	8.5	inactive
C=C(C)[C@H]1CC2=C(C=O)C=C(O2)[C@H]2O[C@]2(C)C[C@H]2C=C(C(=O)O2)[C@@H](OC(C)=O)C1	inactive	inactive	inactive	> 50	inactive	inactive	inactive	inactive	8.8	inactive
C=C(C)[C@@H]1/C=C/[C@]23O[C@H]2[C@H](C[C@@]2(C)O[C@@H]2C2=CC(C=O)=C(C1)O2)OC3=O	inactive	inactive	inactive	> 50	inactive	inactive	inactive	inactive	> 28	inactive
C=C(C)[C@@H]1/C=C/[C@]23O[C@H]2[C@H](C[C@](C)(O)[C@@H](OC(C)=O)C2=CC(C=O)=C(C1)O2)OC3=O	inactive	inactive	inactive	> 50	inactive	inactive	inactive	inactive	12	inactive
